According to ChEMBL document CHEMBL5058577, “EUbOPEN Chemogenomics Library 2 (Multiplex)” (2022):

Tested on: U2OS
Test: Multiplex assay against U2OS
Assay type: toxicity, cell-based
Conditions: human
Method in brief: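 Hoechst33342, BioTracker Green Microtubule Cytoskeleton Dye, MitoTracker Red and Annexin V Alexa Fluor 680 were added to live cells at seeding, and imaging on a CQ1 microscope at 37°C and 5% CO2 followed compound addition. Gating by CellPathfinder machine learning separated cells into Hoechst high-intensity objects or normal cells, then normal cells into healthy, pyknosed or fragmented nuclei, then pyknosed cells into mitotic or apoptotic. Per cents of healthy-nucleus cells are reported for the tubulin, mitochondrial-mass and membrane-permeability phenotypes.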

[1] = 12 h, 1 µM, compound concentration 1 uM, replicate 1
[2] = 12 h, 1 µM, compound concentration 1 uM, replicate 2
[3] = 12 h, 10 µM, compound concentration 10 uM, replicate 1
[4] = 12 h, 10 µM, compound concentration 10 uM, replicate 2
[5] = 24 h, 1 µM, compound concentration 1 uM, replicate 1
[6] = 24 h, 1 µM, compound concentration 1 uM, replicate 2
[7] = 24 h, 10 µM, compound concentration 10 uM, replicate 1
[8] = 24 h, 10 µM, compound concentration 10 uM, replicate 2
[9] = 48 h, 1 µM, compound concentration 1 uM, replicate 1
[10] = 48 h, 1 µM, compound concentration 1 uM, replicate 2
[11] = 48 h, 10 µM, compound concentration 10 uM, replicate 1
[12] = 48 h, 10 µM, compound concentration 10 uM, replicate 2

## CN1C[C@H](C(=O)N[C@]2(C)O[C@@]3(O)[C@@H]4CCCN4C(=O)[C@H](Cc4ccccc4)N3C2=O)C[C@@H]2c3cccc4[nH]cc(c34)C[C@H]21.CS(=O)(=O)O [DIHYDROERGOTAMINE MESYLATE]
[1]
  Population Apoptotic (%): 82%
  Population Fragmented Nuclei (%): 24%
  Population Healthy Nuclei (%): 65%
  Population Hoechst High Intensity Objects (%): 1%
  Population Membrane Permeable-Phenotype (%): 6%
  Population Mitochondria Different-Phenotype (%): 2%
  Population Mitotic Cells (%): 17%
  Population Normal (%): 98%
  Population Pyknosed Nuclei (%): 10%
  Population Tubulin-Different-Phenotype (%): 2%
  Total Cell Count: 233
[2]
  Population Apoptotic (%): 84%
  Population Fragmented Nuclei (%): 23%
  Population Healthy Nuclei (%): 63%
  Population Membrane Permeable-Phenotype (%): 14%
  Population Mitochondria Different-Phenotype (%): 1%
  Population Mitotic Cells (%): 15%
  Population Pyknosed Nuclei (%): 13%
  Population Tubulin-Different-Phenotype (%): 7%
  Total Cell Count: 101
[3]
  Population Apoptotic (%): 71%
  Population Fragmented Nuclei (%): 19%
  Population Healthy Nuclei (%): 73%
  Population Hoechst High Intensity Objects (%): 2%
  Population Membrane Permeable-Phenotype (%): 5%
  Population Mitochondria Different-Phenotype (%): 1%
  Population Mitotic Cells (%): 28%
  Population Normal (%): 97%
  Population Pyknosed Nuclei (%): 7%
  Population Tubulin-Different-Phenotype (%): 3%
  Total Cell Count: 298
[4]
  Population Apoptotic (%): 100%
  Population Healthy Nuclei (%): 77%
  Population Hoechst High Intensity Objects (%): 1%
  Population Mitochondria Different-Phenotype (%): 0%
  Population Mitotic Cells (%): 0%
  Population Normal (%): 98%
  Population Pyknosed Nuclei (%): 2%
  Population Tubulin-Different-Phenotype (%): 0%
  Total Cell Count: 144
[5]
  Population Apoptotic (%): 89%
  Population Fragmented Nuclei (%): 23%
  Population Healthy Nuclei (%): 67%
  Population Hoechst High Intensity Objects (%): 0%
  Population Membrane Permeable-Phenotype (%): 2%
  Population Mitochondria Different-Phenotype (%): 0%
  Population Mitotic Cells (%): 10%
  Population Normal (%): 99%
  Population Pyknosed Nuclei (%): 9%
  Population Tubulin-Different-Phenotype (%): 2%
  Total Cell Count: 307
[6]
  Population Apoptotic (%): 100%
  Population Fragmented Nuclei (%): 21%
  Population Healthy Nuclei (%): 65%
  Population Hoechst High Intensity Objects (%): 1%
  Population Membrane Permeable-Phenotype (%): 8%
  Population Mitochondria Different-Phenotype (%): 2%
  Population Mitotic Cells (%): 0%
  Population Normal (%): 98%
  Population Pyknosed Nuclei (%): 13%
  Population Tubulin-Different-Phenotype (%): 4%
  Total Cell Count: 132
[7]
  Population Apoptotic (%): 88%
  Population Fragmented Nuclei (%): 18%
  Population Healthy Nuclei (%): 73%
  Population Hoechst High Intensity Objects (%): 1%
  Population Membrane Permeable-Phenotype (%): 4%
  Population Mitochondria Different-Phenotype (%): 2%
  Population Mitotic Cells (%): 11%
  Population Normal (%): 98%
  Population Pyknosed Nuclei (%): 8%
  Population Tubulin-Different-Phenotype (%): 2%
  Total Cell Count: 337
[8]
  Population Apoptotic (%): 92%
  Population Fragmented Nuclei (%): 16%
  Population Healthy Nuclei (%): 75%
  Population Mitotic Cells (%): 7%
  Population Tubulin-Different-Phenotype (%): 1%
  Total Cell Count: 163
[9]
  Population Apoptotic (%): 80%
  Population Fragmented Nuclei (%): 14%
  Population Healthy Nuclei (%): 78%
  Population Hoechst High Intensity Objects (%): 2%
  Population Membrane Permeable-Phenotype (%): 2%
  Population Mitochondria Different-Phenotype (%): 2%
  Population Mitotic Cells (%): 19%
  Population Normal (%): 97%
  Population Pyknosed Nuclei (%): 7%
  Population Tubulin-Different-Phenotype (%): 1%
  Total Cell Count: 427
[10]
  Population Apoptotic (%): 90%
  Population Fragmented Nuclei (%): 11%
  Population Healthy Nuclei (%): 76%
  Population Hoechst High Intensity Objects (%): 1%
  Population Membrane Permeable-Phenotype (%): 6%
  Population Mitotic Cells (%): 10%
  Population Normal (%): 98%
  Population Pyknosed Nuclei (%): 11%
  Population Tubulin-Different-Phenotype (%): 4%
  Total Cell Count: 173
[11]
  Population Apoptotic (%): 95%
  Population Fragmented Nuclei (%): 14%
  Population Healthy Nuclei (%): 75%
  Population Hoechst High Intensity Objects (%): 3%
  Population Membrane Permeable-Phenotype (%): 7%
  Population Mitochondria Different-Phenotype (%): 3%
  Population Mitotic Cells (%): 4%
  Population Normal (%): 96%
  Population Pyknosed Nuclei (%): 9%
  Population Tubulin-Different-Phenotype (%): 3%
  Total Cell Count: 452
[12]
  Population Apoptotic (%): 100%
  Population Fragmented Nuclei (%): 19%
  Population Healthy Nuclei (%): 72%
  Population Membrane Permeable-Phenotype (%): 3%
  Population Mitochondria Different-Phenotype (%): 1%
  Population Mitotic Cells (%): 0%
  Population Pyknosed Nuclei (%): 8%
  Population Tubulin-Different-Phenotype (%): 2%
  Total Cell Count: 217

## CN1CCC(C(=O)c2cccc(NC(=O)c3c(F)cc(F)cc3F)n2)CC1
[1]
  Population Apoptotic (%): 90%
  Population Fragmented Nuclei (%): 20%
  Population Healthy Nuclei (%): 70%
  Population Hoechst High Intensity Objects (%): 2%
  Population Membrane Permeable-Phenotype (%): 8%
  Population Mitochondria Different-Phenotype (%): 3%
  Population Mitotic Cells (%): 10%
  Population Normal (%): 97%
  Population Pyknosed Nuclei (%): 9%
  Population Tubulin-Different-Phenotype (%): 5%
  Total Cell Count: 218
[2]
  Population Apoptotic (%): 57%
  Population Healthy Nuclei (%): 71%
  Population Hoechst High Intensity Objects (%): 1%
  Population Membrane Permeable-Phenotype (%): 9%
  Population Mitochondria Different-Phenotype (%): 11%
  Population Mitotic Cells (%): 42%
  Population Normal (%): 98%
  Population Pyknosed Nuclei (%): 7%
  Population Tubulin-Different-Phenotype (%): 6%
  Total Cell Count: 89
[3]
  Population Apoptotic (%): 65%
  Population Fragmented Nuclei (%): 27%
  Population Healthy Nuclei (%): 63%
  Population Hoechst High Intensity Objects (%): 1%
  Population Membrane Permeable-Phenotype (%): 14%
  Population Mitochondria Different-Phenotype (%): 13%
  Population Mitotic Cells (%): 34%
  Population Normal (%): 98%
  Population Pyknosed Nuclei (%): 9%
  Population Tubulin-Different-Phenotype (%): 12%
  Total Cell Count: 270
[4]
  Population Apoptotic (%): 64%
  Population Fragmented Nuclei (%): 14%
  Population Healthy Nuclei (%): 68%
  Population Membrane Permeable-Phenotype (%): 15%
  Population Mitochondria Different-Phenotype (%): 18%
  Population Mitotic Cells (%): 35%
  Population Pyknosed Nuclei (%): 16%
  Population Tubulin-Different-Phenotype (%): 15%
  Total Cell Count: 103
[5]
  Population Apoptotic (%): 85%
  Population Fragmented Nuclei (%): 22%
  Population Healthy Nuclei (%): 67%
  Population Hoechst High Intensity Objects (%): 2%
  Population Membrane Permeable-Phenotype (%): 4%
  Population Mitochondria Different-Phenotype (%): 3%
  Population Mitotic Cells (%): 14%
  Population Normal (%): 97%
  Population Pyknosed Nuclei (%): 9%
  Population Tubulin-Different-Phenotype (%): 3%
  Total Cell Count: 284
[6]
  Population Apoptotic (%): 72%
  Population Fragmented Nuclei (%): 18%
  Population Healthy Nuclei (%): 71%
  Population Hoechst High Intensity Objects (%): 0%
  Population Membrane Permeable-Phenotype (%): 6%
  Population Mitochondria Different-Phenotype (%): 10%
  Population Mitotic Cells (%): 27%
  Population Normal (%): 99%
  Population Tubulin-Different-Phenotype (%): 0%
  Total Cell Count: 113
[7]
  Population Apoptotic (%): 82%
  Population Fragmented Nuclei (%): 21%
  Population Healthy Nuclei (%): 68%
  Population Hoechst High Intensity Objects (%): 2%
  Population Membrane Permeable-Phenotype (%): 8%
  Population Mitochondria Different-Phenotype (%): 9%
  Population Mitotic Cells (%): 17%
  Population Normal (%): 97%
  Population Pyknosed Nuclei (%): 9%
  Population Tubulin-Different-Phenotype (%): 5%
  Total Cell Count: 298
[8]
  Population Apoptotic (%): 66%
  Population Fragmented Nuclei (%): 15%
  Population Hoechst High Intensity Objects (%): 5%
  Population Membrane Permeable-Phenotype (%): 10%
  Population Mitochondria Different-Phenotype (%): 15%
  Population Mitotic Cells (%): 33%
  Population Normal (%): 94%
  Population Pyknosed Nuclei (%): 15%
  Population Tubulin-Different-Phenotype (%): 10%
  Total Cell Count: 126
[9]
  Population Apoptotic (%): 100%
  Population Fragmented Nuclei (%): 17%
  Population Healthy Nuclei (%): 70%
  Population Hoechst High Intensity Objects (%): 2%
  Population Membrane Permeable-Phenotype (%): 4%
  Population Mitochondria Different-Phenotype (%): 1%
  Population Mitotic Cells (%): 0%
  Population Normal (%): 97%
  Population Pyknosed Nuclei (%): 11%
  Population Tubulin-Different-Phenotype (%): 2%
  Total Cell Count: 394
[10]
  Population Apoptotic (%): 89%
  Population Fragmented Nuclei (%): 29%
  Population Healthy Nuclei (%): 57%
  Population Hoechst High Intensity Objects (%): 5%
  Population Membrane Permeable-Phenotype (%): 12%
  Population Mitochondria Different-Phenotype (%): 8%
  Population Mitotic Cells (%): 10%
  Population Normal (%): 94%
  Population Pyknosed Nuclei (%): 13%
  Population Tubulin-Different-Phenotype (%): 4%
  Total Cell Count: 149
[11]
  Population Apoptotic (%): 85%
  Population Fragmented Nuclei (%): 18%
  Population Healthy Nuclei (%): 69%
  Population Hoechst High Intensity Objects (%): 3%
  Population Membrane Permeable-Phenotype (%): 8%
  Population Mitochondria Different-Phenotype (%): 3%
  Population Mitotic Cells (%): 14%
  Population Normal (%): 96%
  Population Pyknosed Nuclei (%): 12%
  Population Tubulin-Different-Phenotype (%): 3%
  Total Cell Count: 398
[12]
  Population Fragmented Nuclei (%): 15%
  Population Membrane Permeable-Phenotype (%): 16%
  Population Mitochondria Different-Phenotype (%): 10%
  Population Pyknosed Nuclei (%): 14%
  Population Tubulin-Different-Phenotype (%): 8%
  Total Cell Count: 189
